Where two headings read alike, the source gives them in different places. Blank lines part the entries; values can stand above or below the compound they belong to.
Experiments:
α2C-AR = target: T1, α2C-AR (Homo sapiens, UniProt P18825); assay: Saturation binding assay of the radioligand; settings: read-out: KD α2C-AR
T1 sequence (P18825 1-462): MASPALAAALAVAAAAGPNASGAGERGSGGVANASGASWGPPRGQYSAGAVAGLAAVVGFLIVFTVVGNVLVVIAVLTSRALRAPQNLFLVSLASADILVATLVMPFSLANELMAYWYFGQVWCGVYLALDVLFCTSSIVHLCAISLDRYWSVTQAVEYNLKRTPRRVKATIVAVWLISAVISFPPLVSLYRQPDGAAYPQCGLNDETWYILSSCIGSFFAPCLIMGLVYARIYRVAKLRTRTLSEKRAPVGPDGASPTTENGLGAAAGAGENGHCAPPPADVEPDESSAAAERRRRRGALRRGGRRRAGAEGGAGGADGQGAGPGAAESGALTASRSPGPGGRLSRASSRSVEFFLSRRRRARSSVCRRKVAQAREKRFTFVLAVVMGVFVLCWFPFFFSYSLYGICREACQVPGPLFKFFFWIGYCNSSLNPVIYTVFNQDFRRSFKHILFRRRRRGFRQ
Outline: (§1)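 Saturation binding used membranes from COS-7 cells transiently expressing each human α2-AR subtype. Membranes were incubated 1 h at room temperature with 0.1–10 nM [125I]-PIC in 50 mM Tris-HCl/120 mM sucrose. […] Reactions were stopped with PBS and filtered through GF/B. Radioactivity was counted and KD came from nonlinear regression.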

α2A-AR [1] = target: T2, α2A-AR (Homo sapiens, UniProt P08913); assay: Saturation binding assay of the radioligand; settings: read-out: KD α2A-AR
T2 sequence (P08913 1-465): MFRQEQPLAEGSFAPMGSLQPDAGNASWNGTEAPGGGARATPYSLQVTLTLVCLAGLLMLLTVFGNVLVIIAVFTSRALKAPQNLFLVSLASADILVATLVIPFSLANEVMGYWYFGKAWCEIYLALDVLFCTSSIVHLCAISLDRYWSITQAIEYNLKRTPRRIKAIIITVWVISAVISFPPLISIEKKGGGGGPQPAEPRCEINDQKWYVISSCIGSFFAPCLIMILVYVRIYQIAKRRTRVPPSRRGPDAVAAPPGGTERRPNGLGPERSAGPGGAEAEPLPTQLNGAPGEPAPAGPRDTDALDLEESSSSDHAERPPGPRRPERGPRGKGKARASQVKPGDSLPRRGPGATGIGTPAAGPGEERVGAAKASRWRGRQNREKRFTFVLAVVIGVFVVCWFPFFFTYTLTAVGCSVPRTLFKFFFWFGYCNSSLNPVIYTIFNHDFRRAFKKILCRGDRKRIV
Outline: as §1

α2A-AR [2] = target: T2, α2A-AR; assay: cAMP-Glo assay, forskolin induced cAMP accumulation in transfected COS-7 cells; format: cell-based
CHO cells = settings: cited from earlier work

SMILES: Clc1cc(I)cc(Cl)c1NC1=NCCN1 [[^125I]-PIC, [^125I]-paraiodoclonidine]
Kd (α2C-AR): 802 ± 53 pM
Kd (α2A-AR [1]): 209 ± 60 pM

effect on the production of cAMP, compound alone (α2A-AR [2]; forskolin, no norepinephrine): did not have any effect
SMILES: Cc1ccc(N(CC2=NCCN2)c2cccc(O)c2)cc1 [phentolamine]

SMILES: CNC[C@H](O)c1ccc(O)c(O)c1 [epinephrine]
effect on cAMP production (CHO cells; from 10^−7 to 10^−6 M): increase
effect on cAMP production (CHO cells; from 10^−9 to 10^−8 M): inhibition

effect on cAMP production (α2A-AR [2]; higher concentrations (10^−3-10^−7M)): stimulated the expression of cAMP
effect on cAMP production (α2A-AR [2]; lower concentrations (10^−10-10^−8M)): inhibited the production of cAMP
SMILES: NC[C@H](O)c1ccc(O)c(O)c1 [norepinephrine]
